Experimental data reported in ChEMBL document CHEMBL1806454, “8-Aryl- and alkyloxycaffeine analogues as inhibitors of monoamine oxidase” (Eur J Med Chem, 2011).
pIC50, pKi: −log10 of the molar value.

Legend:
[1] = target: T1, Amine oxidase [flavin-containing] B (Homo sapiens, UniProt P27338); assay: Inhibition of recombinant human MAOB expressed in baculovirus infected insect cell microsomes using kynuramine as substrate assessed as formation of 4-hydroxyquinoline after 20 mins by fluorescence spectrophotometry; design: species or system Microsome
T1 sequence (P27338 whole entry): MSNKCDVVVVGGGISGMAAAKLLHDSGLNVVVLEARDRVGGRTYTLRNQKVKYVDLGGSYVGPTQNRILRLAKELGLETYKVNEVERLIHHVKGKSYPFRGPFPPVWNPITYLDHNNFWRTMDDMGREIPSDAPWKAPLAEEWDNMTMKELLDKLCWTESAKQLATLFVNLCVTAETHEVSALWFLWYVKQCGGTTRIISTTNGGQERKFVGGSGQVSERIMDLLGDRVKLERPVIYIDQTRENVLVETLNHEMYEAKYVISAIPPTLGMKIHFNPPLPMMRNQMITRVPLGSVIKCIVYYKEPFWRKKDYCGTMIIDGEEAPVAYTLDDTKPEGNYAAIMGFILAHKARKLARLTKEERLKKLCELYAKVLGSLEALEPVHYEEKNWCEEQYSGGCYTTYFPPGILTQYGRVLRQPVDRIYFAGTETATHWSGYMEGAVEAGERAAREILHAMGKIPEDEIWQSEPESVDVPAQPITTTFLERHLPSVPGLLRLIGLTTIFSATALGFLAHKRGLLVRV

Homo sapiens = species: Homo sapiens; assay: Selectivity index, ratio of Ki for recombinant human MAOB to Ki for recombinant human MAOA
Summary of the method: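 Recombinant human MAO-A and MAO-B in insect-cell microsomes (0.0075 mg/mL), kynuramine 45 µM (A) or 30 µM (B), inhibitor 0–100 µM, 9 concentrations, DMSO 4% final, K-phosphate 100 mM pH 7.4 isotonic with KCl, 37 °C 20 min. NaOH stop, 4-hydroxyquinoline fluorescence (ex 310/em 400 nm). Duplicate IC50 fits converted to Ki; SI = Ki(MAO-B)/Ki(MAO-A).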

[2] = target: T2, Amine oxidase [flavin-containing] A (Homo sapiens, UniProt P21397); assay: Inhibition of recombinant human MAOA expressed in baculovirus infected insect cell microsomes using kynuramine as substrate assessed as formation of 4-hydroxyquinoline after 20 mins by fluorescence spectrophotometry; design: species or system Microsome
T2 sequence (P21397 whole entry): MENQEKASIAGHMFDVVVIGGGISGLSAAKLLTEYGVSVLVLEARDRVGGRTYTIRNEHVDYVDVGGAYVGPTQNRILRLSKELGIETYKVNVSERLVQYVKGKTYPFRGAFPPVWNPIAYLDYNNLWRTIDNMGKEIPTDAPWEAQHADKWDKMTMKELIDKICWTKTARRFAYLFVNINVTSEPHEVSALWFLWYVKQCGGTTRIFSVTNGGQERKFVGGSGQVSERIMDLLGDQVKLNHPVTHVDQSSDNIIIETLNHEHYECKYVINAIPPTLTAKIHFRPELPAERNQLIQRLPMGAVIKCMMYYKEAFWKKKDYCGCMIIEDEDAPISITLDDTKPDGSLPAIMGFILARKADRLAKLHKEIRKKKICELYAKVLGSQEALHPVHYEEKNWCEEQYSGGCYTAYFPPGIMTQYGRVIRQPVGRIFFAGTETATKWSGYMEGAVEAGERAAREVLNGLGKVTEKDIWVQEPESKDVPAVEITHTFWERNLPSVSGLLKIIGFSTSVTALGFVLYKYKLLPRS

[3] = target: T1, Amine oxidase [flavin-containing] B; assay: Competitive inhibition of human recombinant MAOB expressed in baculovirus infected insect cell microsomes using kynuramine as substrate assessed as 4-hydroxyquinoline formation per min per mg protein by Lineweaver-Burk plot analysis; design: species or system Microsome
[4] = target: T2, Amine oxidase [flavin-containing] A; assay: Competitive inhibition of human recombinant MAOA expressed in baculovirus infected insect cell microsomes using kynuramine as substrate assessed as 4-hydroxyquinoline formation per min per mg protein by Lineweaver-Burk plot analysis; design: species or system Microsome
[5] = target: T1, Amine oxidase [flavin-containing] B; assay: Ratio of 8-benzyloxycaffeine IC50 to compound IC50 for recombinant human MAOB expressed in baculovirus infected insect cell microsomes; design: species or system Microsome

Structure (SMILES)	pIC50 [1]	pKi [1]	Ratio Ki (Homo sapiens)	pIC50 [2]	pKi [2]	pKi [3]	pKi [4]	Ratio IC50 [5]
CC(C)CCCCOc1nc2c(c(=O)n(C)c(=O)n2C)n1C	6.42	6.55	0.053	4.82	5.27			
Cn1c(=O)c2c(nc(Oc3ccccc3)n2C)n(C)c1=O	4.97	5.11	0.3	4.12	4.58			
Cn1c(=O)c2c(nc(OCCOc3ccc(Br)cc3)n2C)n(C)c1=O	6.78	6.92	0.207	5.78	6.24	7.06	5.93	
CC(C)CCOc1nc2c(c(=O)n(C)c(=O)n2C)n1C	4.85	4.99	1.08	4.56	5.02			
Cn1c(=O)c2c(nc(OCc3ccc(Br)cc3)n2C)n(C)c1=O	7.21	7.35	0.099	5.88	6.34			27
Cn1c(=O)c2c(nc(OCCOc3ccc(Cl)cc3)n2C)n(C)c1=O					6.19			
Cn1c(=O)c2c(nc(OCCc3ccccc3)n2C)n(C)c1=O	5.53	5.67	0.39	4.80	5.25			
Cn1c(=O)c2c(nc(OCC3CC=CCC3)n2C)n(C)c1=O (stereo not given)	5.52	5.66	0.45	4.86	5.32			
Cn1c(=O)c2c(nc(OCc3ccc(Cl)cc3)n2C)n(C)c1=O	7.19	7.32	0.1	5.87	6.33			27
Cn1c(=O)c2c(nc(OCCOc3ccccc3)n2C)n(C)c1=O	6.42	6.55	0.0036	4.69	4.11			
Cn1c(=O)c2c(nc(OCCOCc3ccccc3)n2C)n(C)c1=O	5.42	5.56	0.047	3.78	4.23			
Cn1c(=O)c2c(nc(OCC3CCCCC3)n2C)n(C)c1=O	5.86	6.00	0.16	4.73	5.19			
Cn1c(=O)c2c(nc(OCC3CCCC3)n2C)n(C)c1=O	4.80	4.93	1.46	4.64	5.10			
Cn1c(=O)c2c(nc(OCCCc3ccccc3)n2C)n(C)c1=O	6.21	6.35	0.019	4.16	4.61			
